Screens as filed in PubChem BioAssay.
Shown are actives, neighbours in structure and some others; about 1.5% of the full set was active somewhere.
DNA FID counter = compounds displacing fluorescent DNA intercalator, primary screen, artefact control for HCV NS3 helicase inhibitor project, biochemical, FID fluorescence | DNA fluorescent intercalator displacement | inhibition, % at 7.9 µM | hit rate 0.17% among 290,000 | AID 1845, 2009; in the data active means inhibition above about 37%;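 further: higher means more ethidium bromide displaced from hairpin DNA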
NRP1-CendR mod = modulators of CendR peptide binding to NRP-1, primary screen, biochemical, fluorescence polarization, uHTS; Neuropilin-1 (Homo sapiens), O14786; FAM-RPARPAR peptide binding to NRP-1; inhibition, % at 25 µM; hit rate 0.85% among 360,000;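 active means inhibition or corrected inhibition above about 18%, plus a signal ratio from 0.5 to 1.5, limit read from the data, passing the limit was not always enough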
Target sequence (O14786 whole entry, looked up): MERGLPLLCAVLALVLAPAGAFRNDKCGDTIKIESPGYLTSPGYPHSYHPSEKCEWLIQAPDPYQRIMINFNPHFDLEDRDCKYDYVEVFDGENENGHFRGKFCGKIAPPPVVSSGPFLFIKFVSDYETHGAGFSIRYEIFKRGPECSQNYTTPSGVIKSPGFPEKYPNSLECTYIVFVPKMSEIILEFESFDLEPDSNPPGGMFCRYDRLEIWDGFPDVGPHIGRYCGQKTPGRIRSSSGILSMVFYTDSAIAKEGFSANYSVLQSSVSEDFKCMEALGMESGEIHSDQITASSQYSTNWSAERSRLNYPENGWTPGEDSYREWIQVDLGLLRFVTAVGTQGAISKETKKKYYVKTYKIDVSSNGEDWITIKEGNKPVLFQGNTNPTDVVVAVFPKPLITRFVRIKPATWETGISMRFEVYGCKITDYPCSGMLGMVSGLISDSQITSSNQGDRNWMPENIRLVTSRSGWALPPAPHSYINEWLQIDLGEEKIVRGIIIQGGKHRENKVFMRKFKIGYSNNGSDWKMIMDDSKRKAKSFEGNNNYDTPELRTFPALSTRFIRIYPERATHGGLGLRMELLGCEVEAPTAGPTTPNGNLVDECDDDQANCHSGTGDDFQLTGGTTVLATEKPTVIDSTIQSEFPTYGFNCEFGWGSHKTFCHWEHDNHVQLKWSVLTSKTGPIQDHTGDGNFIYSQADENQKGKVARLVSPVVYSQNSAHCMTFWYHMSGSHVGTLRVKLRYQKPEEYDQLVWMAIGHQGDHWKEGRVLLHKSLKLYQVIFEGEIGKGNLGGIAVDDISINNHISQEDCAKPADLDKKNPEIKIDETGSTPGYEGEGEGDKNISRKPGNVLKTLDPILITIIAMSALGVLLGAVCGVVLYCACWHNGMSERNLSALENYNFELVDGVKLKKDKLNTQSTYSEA
core dimer inh = inhibitors of HCV core protein dimerization, primary screen, biochemical, TR-FRET, high-throughput | inhibition, % at 5 µM | TR-FRET GST/Flag-core106 dimerization, 1536-well | hit rate 0.33% among 300,000;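 active means inhibition above the mean of all tested compounds plus 3 SD, set per screening campaign, cut at about 45% in these data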
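System: GST/Flag-tagged HCV core106 proteins. Incubation: compound-protein-antibody incubation 4 h at 22.5 °C. Technique: HTRF with 340 nm excitation, 617/671 nm emission. Medium: KF-containing HEPES buffer, pH 7.45, DTT, CHAPS, BSA. Read-out: inhibition (%) from 671 over 617 nm ratio. Also added: Eu(K)-anti-GST 90 ng/mL plus XL665-anti-Flag 1 µg/mL.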
MEX-5 binding = MEX-5 zinc finger RNA-binding disruptors – biochemical, C. elegans, fluorescence polarization, MLPCN library, primary screen | Zinc finger protein mex-5 (Caenorhabditis elegans), Q9XUB2 | MEX-5/FITC-TCR2 RNA binding; active compounds read low | activity score (negative = inhibition of binding), % at 10 µM | hit rate 0.38% among 300,000 | AID 1832, 2009;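 active means inhibition past about -25% in most replicates, and total fluorescence under double the plate's negative control median, limit read from the data; inconclusive means replicates evenly split on the limit, or fluorescence at least double controls; inactive means too little inhibition in most replicates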
Large screens that a line does not name were inactive; ! = not active in a repeat.

CCOC(=O)[C@@]1(C#N)[C@@H]2C=CC(C(N)=O)=CN2[C@@H](C(N)=O)[C@@H]1c1cccc(Cl)c1	none
COc1ccc(OC(=O)N(C)C[C@@H]2OCc3cnnn3CCCC(=O)N([C@H](C)CO)C[C@H]2C)cc1	none (no result: DNA FID counter, core dimer inh, MEX-5 binding)
Cc1ccc(/C=C2/Sc3ccc(C(=O)N4CCC5(CC4)OCCO5)cc3NC2=O)cc1	MEX-5 binding -29.3
CCN(CC)C(=O)c1ccc(NC(=O)COC(=O)c2ccc(Cl)s2)cc1	none (no result: DNA FID counter, core dimer inh, MEX-5 binding)
NC(=O)Cn1cc(C=C2C(=O)NC(=O)NC2=O)c2ccccc21	MEX-5 binding -74.3 (no result: core dimer inh)
COc1cc(OC)c(OC)cc1/C=C1/C(=O)NC(=O)N(Cc2ccccc2)C1=O	none
C=CCOc1ccc(CC2C(=O)N(C)C(=O)N(C)C2=O)cc1	core dimer inh 85
Clc1cccc(C2NCc3ccccc3-n3cccc32)c1 (stereo unspecified)	none
O=S(=O)(c1cc(Cl)cc(Cl)c1)N1Cc2cc(-c3ccccc3)ccc2-n2nncc2C1	NRP1-CendR mod 23.2 (no result: DNA FID counter, core dimer inh, MEX-5 binding)
Cc1ccc(-c2cc(-c3ccccc3)cc(-c3ccccc3)[n+]2-c2ccccc2C(=O)O)cc1	NRP1-CendR mod 26.3 (no result: DNA FID counter)
CCOC(=O)c1cc(CC)sc1/N=C/c1c(O)[nH]c(=S)[nH]c1=O	MEX-5 binding -28.7
Cc1nc2c(c(C)nn2-c2ccccc2)c(C)c1CCC(=O)N1CCC2(CC1)OCCO2	NRP1-CendR mod 51
Cc1ccc(N2C(=O)NC(=O)/C(=C\c3ccc([N+](=O)[O-])o3)C2=O)cc1	MEX-5 binding -67.8 (no result: NRP1-CendR mod)
COc1cc(/C=C2/C(=O)NC(=O)N(c3ccccc3)C2=O)ccc1O	none
CC(=O)c1cn(Cc2ccccc2C#N)c2ccccc12	none
C=CCn1c(O)c(/C=C/C=Nc2ccccc2)c(=O)[nH]c1=O	MEX-5 binding -26.3
CC1=C[C@@H]2c3cccc4[nH]cc(c34)C[C@H]2N(C)C1	NRP1-CendR mod 44, MEX-5 binding -58
CCN(CC)c1ccc(N=Cc2c(O)n(-c3ccccc3)c(=O)[nH]c2=O)cc1	none
Cn1cccc1/C=C1\C(=O)NC(=O)N(CCC2=CCCCC2)C1=O	MEX-5 binding -37 (no result: core dimer inh)
CCn1cc(C=C2C(=O)N(C)C(=O)N(C)C2=O)c2ccccc21	none
N#CC(C#N)=Cc1ccc(N2CCOCC2)cc1	MEX-5 binding -27.3
O=C(N/N=C/c1c(O)n(Cc2ccccc2)c(=O)[nH]c1=O)c1ccccc1O	MEX-5 binding -35.7
CC1NC(=O)NC(=O)C1Br (stereo unspecified)	NRP1-CendR mod 35.9 (no result: DNA FID counter, core dimer inh, MEX-5 binding)
O=C1NCN(c2ccccc2)C12CCN(C(CCc1ccccc1)c1nnnn1C1CCCC1)CC2 (stereo unspecified)	none (no result: DNA FID counter, core dimer inh, MEX-5 binding)
CC[n+]1c(/C=C/C=C/c2ccc(N(C)C)cc2)sc2ccccc21	MEX-5 binding -28.5
O=C1C=CC(=O)C2C1C1(Cl)C(Cl)=C(Cl)C2(Cl)C1(Cl)Cl (stereo unspecified)	NRP1-CendR mod 25.8 (no result: DNA FID counter, core dimer inh, MEX-5 binding)
CCN(CC)c1ccc(CC2C(=O)N(C)C(=O)N(C)C2=O)cc1	none
O=[N+]([O-])c1c2ccccc2cc2ccccc12	none (no result: DNA FID counter, core dimer inh, MEX-5 binding)
COC(=O)C1=C(c2ccc(OCc3ccccc3)cc2)C[C@@H]2CC[C@H]1N2C(=O)NCCCCc1ccccc1	none (no result: DNA FID counter, core dimer inh, MEX-5 binding)
Cn1cccc1CNCCc1ccccc1F	none
O=P(O)(O)CN1CCNCCN(CP(=O)(O)O)CCNCC1	NRP1-CendR mod 29.5 (no result: DNA FID counter, core dimer inh, MEX-5 binding)
Cc1cc(Cl)ccc1OCC(=O)N1CCN(C)CC1	NRP1-CendR mod 23.4
Cc1ccc(S(=O)(=O)N2Cc3cc(-c4ccccc4)ccc3-n3nncc3C2)cc1	none (no result: DNA FID counter, core dimer inh, MEX-5 binding)
CCCCC1(CN2CCCC2=O)C(=O)NC(=O)NC1=O	NRP1-CendR mod 23
C[N+](C)(C)c1ccccc1	none
CCC(COC(=O)c1cc(OC)c(OC)c(OC)c1)(c1ccccc1)N(C)C (stereo unspecified)	NRP1-CendR mod 23!
CN(C)c1ccc(/C=C/C=C/c2sc3ccccc3[n+]2C)cc1	none
CCn1cc(C=C2C(=O)NC(=O)NC2=O)c2ccccc21	MEX-5 binding -46.3
S=C(NCCc1ccccc1)N1Cc2ccc(Br)cc2-n2nncc2C1	none (no result: DNA FID counter, core dimer inh, MEX-5 binding)
CCCCCCC[n+]1ccc(-c2cc[n+](CCCCCCC)cc2)cc1	DNA FID counter 54.8
Cc1nc2c(-c3ccccc3)c(C)nn2c(C)c1CCC(=O)N1CCC2(CC1)OCCO2	none
CN1C(=O)c2ccccc2Sc2ccc(C(=O)N3CCC4(CC3)OCCO4)cc21	none
